Experiments:
Dipeptidyl peptidase 4 [1] = molecular target: T1, Dipeptidyl peptidase 4 (Homo sapiens, UniProt P27487)
Target sequence in this assay (P27487 whole entry): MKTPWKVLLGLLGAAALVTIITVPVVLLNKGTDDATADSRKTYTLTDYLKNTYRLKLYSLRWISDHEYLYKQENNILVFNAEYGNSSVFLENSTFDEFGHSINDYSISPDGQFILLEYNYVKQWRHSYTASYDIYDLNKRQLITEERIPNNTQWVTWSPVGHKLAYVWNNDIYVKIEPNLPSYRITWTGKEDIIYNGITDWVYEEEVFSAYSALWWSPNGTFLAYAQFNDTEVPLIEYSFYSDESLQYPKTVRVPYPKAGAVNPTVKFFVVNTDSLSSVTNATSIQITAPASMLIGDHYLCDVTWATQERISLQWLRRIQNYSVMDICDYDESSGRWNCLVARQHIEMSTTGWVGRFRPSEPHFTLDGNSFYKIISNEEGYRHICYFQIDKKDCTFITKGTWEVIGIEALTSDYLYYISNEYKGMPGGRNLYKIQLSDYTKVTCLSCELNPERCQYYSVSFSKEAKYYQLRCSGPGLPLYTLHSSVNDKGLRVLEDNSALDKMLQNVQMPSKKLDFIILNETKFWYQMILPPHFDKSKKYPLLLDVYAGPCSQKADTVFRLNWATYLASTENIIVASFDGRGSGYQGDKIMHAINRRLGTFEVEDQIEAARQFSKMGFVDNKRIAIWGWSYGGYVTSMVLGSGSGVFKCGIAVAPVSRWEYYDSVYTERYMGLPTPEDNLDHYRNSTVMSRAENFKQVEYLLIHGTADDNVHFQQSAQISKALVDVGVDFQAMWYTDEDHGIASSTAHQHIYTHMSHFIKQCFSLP

Dipeptidyl peptidase 2 = Dipeptidyl peptidase 2 (Homo sapiens, UniProt Q9UHL4); experiment: Inhibitory concentration against human dipeptidylpeptidase 7
Prolyl endopeptidase FAP = molecular target: T2, Prolyl endopeptidase FAP (Homo sapiens, UniProt Q12884); experiment: Inhibitory concentration against human fibroblast activation protein alpha; ni = no inhibition at 33 uM concentration
T2 sequence (Q12884 whole entry): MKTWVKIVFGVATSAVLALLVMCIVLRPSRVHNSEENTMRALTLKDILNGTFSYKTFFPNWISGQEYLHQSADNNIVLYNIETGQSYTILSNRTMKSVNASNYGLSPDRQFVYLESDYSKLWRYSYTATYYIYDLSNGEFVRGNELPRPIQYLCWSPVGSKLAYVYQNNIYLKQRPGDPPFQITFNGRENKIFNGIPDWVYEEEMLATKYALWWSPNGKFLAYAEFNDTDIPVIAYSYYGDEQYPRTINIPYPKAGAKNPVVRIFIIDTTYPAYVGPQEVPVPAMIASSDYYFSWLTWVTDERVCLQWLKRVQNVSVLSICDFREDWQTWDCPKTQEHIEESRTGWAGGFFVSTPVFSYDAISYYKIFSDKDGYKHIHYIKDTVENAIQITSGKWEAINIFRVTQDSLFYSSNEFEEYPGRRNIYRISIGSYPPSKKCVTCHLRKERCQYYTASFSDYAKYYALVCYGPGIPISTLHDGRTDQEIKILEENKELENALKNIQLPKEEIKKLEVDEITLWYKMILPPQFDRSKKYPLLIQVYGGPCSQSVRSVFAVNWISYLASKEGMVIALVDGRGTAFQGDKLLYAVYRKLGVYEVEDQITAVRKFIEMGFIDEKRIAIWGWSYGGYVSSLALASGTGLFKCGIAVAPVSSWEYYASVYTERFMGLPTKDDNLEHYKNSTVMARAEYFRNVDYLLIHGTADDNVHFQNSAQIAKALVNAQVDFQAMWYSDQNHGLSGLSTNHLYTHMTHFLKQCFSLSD

Dipeptidyl peptidase 8 = Dipeptidyl peptidase 8 (Homo sapiens, UniProt Q6V1X1); experiment: Inhibitory concentration against human dipeptidylpeptidase 8 using FP-TAMRA incubated for 30 min; ni = no inhibition at 20 uM concentration
Sequence of Dipeptidyl peptidase 8 (Q6V1X1 whole entry): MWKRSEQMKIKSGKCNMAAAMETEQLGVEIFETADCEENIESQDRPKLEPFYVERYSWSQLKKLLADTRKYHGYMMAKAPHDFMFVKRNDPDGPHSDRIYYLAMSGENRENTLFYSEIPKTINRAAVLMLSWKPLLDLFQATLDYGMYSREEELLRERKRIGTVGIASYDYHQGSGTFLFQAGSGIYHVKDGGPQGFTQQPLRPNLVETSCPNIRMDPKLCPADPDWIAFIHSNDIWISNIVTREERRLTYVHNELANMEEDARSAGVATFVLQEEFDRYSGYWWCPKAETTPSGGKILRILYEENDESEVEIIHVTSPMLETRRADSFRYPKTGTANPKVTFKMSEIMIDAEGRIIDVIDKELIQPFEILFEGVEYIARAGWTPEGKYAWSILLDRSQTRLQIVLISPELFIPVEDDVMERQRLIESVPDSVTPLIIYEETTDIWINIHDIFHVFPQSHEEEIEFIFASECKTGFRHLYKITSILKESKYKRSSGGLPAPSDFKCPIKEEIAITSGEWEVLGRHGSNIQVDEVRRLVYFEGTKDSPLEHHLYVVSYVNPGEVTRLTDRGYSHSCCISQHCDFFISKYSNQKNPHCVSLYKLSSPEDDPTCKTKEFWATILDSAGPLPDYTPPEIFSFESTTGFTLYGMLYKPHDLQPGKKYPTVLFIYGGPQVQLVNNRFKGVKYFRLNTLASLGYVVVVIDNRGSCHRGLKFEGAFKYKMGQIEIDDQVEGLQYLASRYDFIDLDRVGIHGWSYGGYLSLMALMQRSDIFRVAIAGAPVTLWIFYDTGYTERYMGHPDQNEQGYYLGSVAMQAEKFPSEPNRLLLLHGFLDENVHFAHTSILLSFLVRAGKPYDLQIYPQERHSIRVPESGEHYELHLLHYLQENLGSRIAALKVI
Method in brief: (§1)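 DPP8 and DPP9 from MDA-MB-435 cell lysate. Compounds dissolved in 50% DMSO/50 mM glycine buffer pH 2.5 (final DMSO 1% v/v), serially diluted into lysate, FP-TAMRA activity-based probe labeling, 30 min, quenched with loading buffer. Labeled enzyme resolved by SDS–PAGE, TAMRA fluorescence read by flatbed gel scanner. Duplicates; activity as % of enzyme-alone control, IC50 from Hill fit.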

Dipeptidyl peptidase 9 [2] = molecular target: T3, Dipeptidyl peptidase 9 (Homo sapiens, UniProt Q86TI2); experiment: Inhibitory concentration against human dipeptidylpeptidase 9 using FP-TAMRA incubated for 30 min; ni = no inhibition at 20 uM concentration
Method in brief: as §1
Target sequence in this assay (Q86TI2 whole entry): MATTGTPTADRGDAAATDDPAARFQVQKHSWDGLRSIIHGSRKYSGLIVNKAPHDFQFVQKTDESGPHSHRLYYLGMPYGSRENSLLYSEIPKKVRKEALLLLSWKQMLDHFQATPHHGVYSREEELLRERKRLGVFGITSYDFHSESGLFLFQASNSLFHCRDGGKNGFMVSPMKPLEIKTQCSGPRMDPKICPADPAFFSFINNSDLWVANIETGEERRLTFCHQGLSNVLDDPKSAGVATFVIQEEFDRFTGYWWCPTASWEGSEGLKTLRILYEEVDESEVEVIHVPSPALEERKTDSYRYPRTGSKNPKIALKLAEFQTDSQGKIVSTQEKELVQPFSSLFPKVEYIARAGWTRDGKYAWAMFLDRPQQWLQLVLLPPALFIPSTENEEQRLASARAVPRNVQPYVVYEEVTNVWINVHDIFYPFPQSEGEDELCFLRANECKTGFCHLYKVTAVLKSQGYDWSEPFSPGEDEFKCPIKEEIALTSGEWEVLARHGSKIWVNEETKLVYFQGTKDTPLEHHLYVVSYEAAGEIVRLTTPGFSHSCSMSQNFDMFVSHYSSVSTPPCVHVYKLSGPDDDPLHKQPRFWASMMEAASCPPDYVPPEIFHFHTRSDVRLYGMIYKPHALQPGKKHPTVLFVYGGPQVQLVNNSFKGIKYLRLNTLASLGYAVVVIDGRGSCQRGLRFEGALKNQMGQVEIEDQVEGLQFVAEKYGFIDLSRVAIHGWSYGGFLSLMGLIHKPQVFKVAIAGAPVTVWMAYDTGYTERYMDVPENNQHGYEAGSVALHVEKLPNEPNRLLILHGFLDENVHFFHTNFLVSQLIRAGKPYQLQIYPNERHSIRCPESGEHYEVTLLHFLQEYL

Dipeptidyl peptidase 4 [3] = molecular target: T1, Dipeptidyl peptidase 4; experiment: Percent inhibition against human dipeptidylpeptidase 4 at 33 uM concentration
Target sequence in this assay (P27487 whole entry, looked up): as the sequence (P27487 whole entry) above

Dipeptidyl peptidase 4 [4] = molecular target: T1, Dipeptidyl peptidase 4; experiment: Inhibitory concentration against human dipeptidylpeptidase 4
Target sequence in this assay (P27487 whole entry): as above

Dipeptidyl peptidase 9 [5] = molecular target: T3, Dipeptidyl peptidase 9; experiment: Percentage inhibition against human dipeptidylpeptidase 9 using FP-TAMRA incubated for 30 min at 20 uM concentration
Method in brief: as §1
Target sequence in this assay (Q86TI2 2-863 limits assumed): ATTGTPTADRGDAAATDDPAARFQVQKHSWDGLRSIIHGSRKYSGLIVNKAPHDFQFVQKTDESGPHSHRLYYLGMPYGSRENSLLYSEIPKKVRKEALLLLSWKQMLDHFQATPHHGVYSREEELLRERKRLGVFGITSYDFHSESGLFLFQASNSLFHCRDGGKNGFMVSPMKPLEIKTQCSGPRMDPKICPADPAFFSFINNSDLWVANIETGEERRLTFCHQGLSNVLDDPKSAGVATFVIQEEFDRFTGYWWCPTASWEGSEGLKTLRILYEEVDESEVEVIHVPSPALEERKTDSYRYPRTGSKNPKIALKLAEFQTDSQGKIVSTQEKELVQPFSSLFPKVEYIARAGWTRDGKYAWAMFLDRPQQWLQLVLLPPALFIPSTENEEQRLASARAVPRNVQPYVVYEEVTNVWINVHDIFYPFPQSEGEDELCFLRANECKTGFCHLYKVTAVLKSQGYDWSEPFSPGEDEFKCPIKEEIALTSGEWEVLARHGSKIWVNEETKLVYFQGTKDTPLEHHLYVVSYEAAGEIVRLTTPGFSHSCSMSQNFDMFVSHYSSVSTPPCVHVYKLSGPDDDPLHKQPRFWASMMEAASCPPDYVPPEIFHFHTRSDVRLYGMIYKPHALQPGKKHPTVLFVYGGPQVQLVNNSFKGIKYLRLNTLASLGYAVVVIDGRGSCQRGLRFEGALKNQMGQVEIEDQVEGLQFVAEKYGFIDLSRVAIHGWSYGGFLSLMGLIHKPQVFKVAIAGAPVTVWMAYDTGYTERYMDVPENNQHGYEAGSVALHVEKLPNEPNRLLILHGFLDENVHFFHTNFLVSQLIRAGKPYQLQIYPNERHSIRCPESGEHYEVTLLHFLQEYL

| IC50 (Dipeptidyl peptidase 2) | IC50 (Prolyl endopeptidase FAP) | IC50 (Dipeptidyl peptidase 4 [4]) | Compound | IC50 (Dipeptidyl peptidase 4 [1]) | IC50 (Dipeptidyl peptidase 8) | IC50 (Dipeptidyl peptidase 9 [2]) | inhibition (Dipeptidyl peptidase 4 [3]) | inhibition (Dipeptidyl peptidase 9 [5]) |
| --- | --- | --- | --- | --- | --- | --- | --- | --- |
| 5500 nM | No inhibition | – | CCCCCNC(=O)[C@@H](N)CCCC | – | No inhibition | No inhibition | 35% | – |
| 0.72 nM | – | 15 nM | NCC[C@H](N)C(=O)N1CCC[C@@H]1B(O)O | – | – | – | – | – |
| 18 nM | No inhibition | 370 nM | CCCC[C@@H](NC(=O)[C@@H](N)CCCC)B(O)O | – | – | – | – | – |
| 8.2 nM | No inhibition | 2000 nM | CCCC[C@@H](NC(=O)[C@@H](N)CN)B(O)O | – | No inhibition | – | – | – |
| 71 nM | No inhibition | 810 nM | CCCC[C@@H](NC(=O)[C@@H](N)CCC)B(O)O | – | – | – | – | – |
| 40 nM | No inhibition | 17000 nM | CCCC[C@@H](NC(=O)[C@@H](N)C(C)C)B(O)O | – | – | – | – | – |
| 2 nM | – | 4.5 nM | CCCC[C@H](N)C(=O)N1CCC[C@@H]1B(O)O | – | – | – | – | – |
| 160 nM | – | – | CC(C)[C@H](N)C(=O)N[C@@H](C)B(O)O | – | – | – | – | – |
| 4.7 nM | No inhibition | 1200 nM | CCCC[C@@H](NC(=O)[C@@H](N)CCCN)B(O)O | – | – | – | – | – |
| 49 nM | No inhibition | 32000 nM | CCCC[C@@H](NC(=O)[C@@H](N)CC)B(O)O | – | – | – | – | – |

| Compound | IC50 (Dipeptidyl peptidase 2) | IC50 (Prolyl endopeptidase FAP) | IC50 (Dipeptidyl peptidase 4 [4]) | IC50 (Dipeptidyl peptidase 4 [1]) | IC50 (Dipeptidyl peptidase 8) | IC50 (Dipeptidyl peptidase 9 [2]) | inhibition (Dipeptidyl peptidase 4 [3]) | inhibition (Dipeptidyl peptidase 9 [5]) |
| --- | --- | --- | --- | --- | --- | --- | --- | --- |
| CCCCCNC(=O)[C@@H](N)CCN | 2600 nM | No inhibition | – | Not Active | No inhibition | No inhibition | – | – |
| CCCC[C@@H](NC(=O)[C@@H]1CCCN1)B(O)O | 890 nM | No inhibition | – | Not Active | No inhibition | – | – | 35% |
| CCCC[C@@H](NC(=O)[C@@H](N)CCCCN)B(O)O | 3.7 nM | No inhibition | – | Not Active | – | – | – | – |
| CCCC[C@@H](NC(=O)[C@H](C)N)B(O)O | 220 nM | No inhibition | – | Not Active | – | – | – | 40% |
| CCCC[C@@H](NC(=O)[C@@H](N)CCN)B(O)O | 0.48 nM | No inhibition | – | – | – | – | 40% | – |
